In ChEMBL document CHEMBL4354820, “Optimizing Targeted Inhibitors of P-Glycoprotein Using Computational and Structure-Guided Approaches” (J Med Chem, 2019):

The compounds below were run against P-glycoprotein 1 Abcb1a (Mus musculus) (assay: Inhibition of spin-labelled adenine nucleotide interaction with mouse MDR3 P-gp expressed in Escherichia coli BL21 (DE3) assessed as apparent dissociation constant by ESR analysis (reference value: 36.5 +/- 3.6 uM)). Conditions: not given; call rule not given here.

`Cc1cc(C)c(-c2cc(NC(=O)CSCC(=O)c3ccc4c(c3)Cc3ccccc3-4)n(-c3ccccc3)n2)cc1C` and `Cc1cc(C)c(-c2cc(NC(=O)CSCC(=O)NCc3ccc(F)cc3)n(-c3ccccc3)n2)cc1C` are within 1.5-fold of each other in Kd: 23.1 µM for the first, 25.7 µM for the second.

These compounds were tested against T1, P-glycoprotein (ABCB1, MDR1) ATPase (Homo sapiens, UniProt P08183) (assay: Inhibition of verampil-stimulated ATPase hydrolysis in recombinant human MDR1 expressed in Pichia pastoris measured after 30 mins in presence of NADH by coupled enzyme assay (reference value: 100 +/- 6 %)). Conditions: recombinant human MDR1 (P-gp) expressed in Pichia pastoris.
T1 sequence (P08183 whole entry): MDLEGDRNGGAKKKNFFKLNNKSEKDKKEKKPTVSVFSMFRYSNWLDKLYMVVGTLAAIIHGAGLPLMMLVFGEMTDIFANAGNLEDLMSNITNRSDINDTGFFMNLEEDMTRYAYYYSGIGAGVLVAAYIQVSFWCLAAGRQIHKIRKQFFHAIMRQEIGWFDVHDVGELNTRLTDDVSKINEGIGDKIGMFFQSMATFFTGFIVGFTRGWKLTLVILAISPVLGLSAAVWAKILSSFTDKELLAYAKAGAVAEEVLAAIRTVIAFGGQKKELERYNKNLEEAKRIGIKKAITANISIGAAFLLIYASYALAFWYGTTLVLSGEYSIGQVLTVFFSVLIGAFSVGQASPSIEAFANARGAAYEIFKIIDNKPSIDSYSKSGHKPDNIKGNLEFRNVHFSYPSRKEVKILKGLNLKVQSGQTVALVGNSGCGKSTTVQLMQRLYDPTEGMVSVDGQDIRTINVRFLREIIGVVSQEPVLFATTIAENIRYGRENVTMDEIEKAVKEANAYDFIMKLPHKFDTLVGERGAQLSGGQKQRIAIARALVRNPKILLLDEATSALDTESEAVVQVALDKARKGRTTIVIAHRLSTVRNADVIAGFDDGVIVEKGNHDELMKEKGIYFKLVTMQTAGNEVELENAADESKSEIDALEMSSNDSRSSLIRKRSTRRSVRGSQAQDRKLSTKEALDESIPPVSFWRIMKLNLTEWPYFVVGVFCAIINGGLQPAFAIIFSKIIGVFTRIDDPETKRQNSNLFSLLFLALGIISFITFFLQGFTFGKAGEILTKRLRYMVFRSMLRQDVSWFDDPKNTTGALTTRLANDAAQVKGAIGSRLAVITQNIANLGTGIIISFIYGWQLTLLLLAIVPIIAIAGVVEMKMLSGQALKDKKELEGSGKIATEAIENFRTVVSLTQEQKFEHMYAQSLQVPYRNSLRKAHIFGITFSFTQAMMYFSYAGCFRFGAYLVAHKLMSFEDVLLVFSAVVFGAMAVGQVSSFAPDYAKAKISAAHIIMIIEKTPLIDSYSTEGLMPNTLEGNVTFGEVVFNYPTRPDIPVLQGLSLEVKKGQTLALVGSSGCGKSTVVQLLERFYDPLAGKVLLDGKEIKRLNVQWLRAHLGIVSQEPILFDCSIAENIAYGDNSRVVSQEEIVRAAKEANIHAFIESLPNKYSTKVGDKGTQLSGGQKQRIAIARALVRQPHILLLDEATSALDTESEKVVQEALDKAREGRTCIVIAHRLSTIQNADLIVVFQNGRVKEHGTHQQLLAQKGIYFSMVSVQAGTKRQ
Set-up: scale not given: the % may be the effect or the level left

Compared with `Cc1cc(C)c(-c2cc(NC(=O)CSCC(=O)c3ccc4c(c3)Cc3ccccc3-4)n(-c3ccccc3)n2)cc1C`, `Cc1cc(C)c(-c2cc(NC(=O)CSCC(=O)NCc3ccc(F)cc3)n(-c3ccccc3)n2)cc1C` is lower in Activity at 0.5 h: 64% for the first, 59% for the second.

Each compound was assayed against T2, ATP-dependent translocase ABCB1 (Homo sapiens, UniProt P08183) (assay: Reversal of P-gp mediated multidrug resistance in human DU145-TxR cells overexpressing P-gp assessed as potentiation of paclitaxel-induced cytotoxicity by measuring fold reduction paclitaxel IC50 at 10 uM after 48 hrs by MTT assay relative to paclitaxel alone). Conditions: not given.
T2 sequence (P08183 whole entry): as above
Format: cell-based
In short: (§1)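 DU145TXR cells seeded at 3000 per well, 24 h later treated 48 h with paclitaxel alone or with 3, 5, 7 or 10 μM inhibitor in complete medium (DMSO vehicle). MTT 4 h, formazan dissolved in DMSO, A570 read, background subtracted, viability relative to DMSO. IC50 by four-parameter nonlinear fit; eight replicates, at least two experiments. Fold values compare paclitaxel alone or with parent inhibitor.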

First: Cc1cc(C)c(-c2cc(NC(=O)CSCC(=O)c3ccc4c(c3)Cc3ccccc3-4)n(-c3ccccc3)n2)cc1C
Second: Cc1cc(C)c(-c2cc(NC(=O)CSCC(=O)NCc3ccc(F)cc3)n(-c3ccccc3)n2)cc1C
The “fold change (FC)” value of the first is higher: 37 for the first, 16 for the second.

These compounds were tested against T2, ATP-dependent translocase ABCB1 (assay: Reversal of P-gp mediated multidrug resistance in human DU145-TxR cells overexpressing P-gp assessed as potentiation of paclitaxel-induced cytotoxicity by measuring fold reduction paclitaxel IC50 at 7 uM after 48 hrs by MTT assay relative to parent compound). Conditions: not given.
Format: cell-based
In short: as §1

Going from `Cc1cc(C)c(-c2cc(NC(=O)CSCC(=O)c3ccc4c(c3)Cc3ccccc3-4)n(-c3ccccc3)n2)cc1C` to `Cc1cc(C)c(-c2cc(NC(=O)CSCC(=O)NCc3ccc(F)cc3)n(-c3ccccc3)n2)cc1C`, the “fold change (FC)” value falls from 1 to 0.3.

These compounds were tested against T3, P-glycoprotein (ABCB1, mouse MDR3) ATPase (Mus musculus, UniProt P21447) (assay: Effect on basal ATPase hydrolysis of recombinant mouse MDR3 expressed in Pichia pastoris measured after 30 mins in presence of NADH by coupled enzyme assay (reference value: 100 +/- 7 %)). Conditions: recombinant mouse MDR3 (P-gp) expressed in Pichia pastoris, read-out: Activity.
T3 sequence (P21447 whole entry): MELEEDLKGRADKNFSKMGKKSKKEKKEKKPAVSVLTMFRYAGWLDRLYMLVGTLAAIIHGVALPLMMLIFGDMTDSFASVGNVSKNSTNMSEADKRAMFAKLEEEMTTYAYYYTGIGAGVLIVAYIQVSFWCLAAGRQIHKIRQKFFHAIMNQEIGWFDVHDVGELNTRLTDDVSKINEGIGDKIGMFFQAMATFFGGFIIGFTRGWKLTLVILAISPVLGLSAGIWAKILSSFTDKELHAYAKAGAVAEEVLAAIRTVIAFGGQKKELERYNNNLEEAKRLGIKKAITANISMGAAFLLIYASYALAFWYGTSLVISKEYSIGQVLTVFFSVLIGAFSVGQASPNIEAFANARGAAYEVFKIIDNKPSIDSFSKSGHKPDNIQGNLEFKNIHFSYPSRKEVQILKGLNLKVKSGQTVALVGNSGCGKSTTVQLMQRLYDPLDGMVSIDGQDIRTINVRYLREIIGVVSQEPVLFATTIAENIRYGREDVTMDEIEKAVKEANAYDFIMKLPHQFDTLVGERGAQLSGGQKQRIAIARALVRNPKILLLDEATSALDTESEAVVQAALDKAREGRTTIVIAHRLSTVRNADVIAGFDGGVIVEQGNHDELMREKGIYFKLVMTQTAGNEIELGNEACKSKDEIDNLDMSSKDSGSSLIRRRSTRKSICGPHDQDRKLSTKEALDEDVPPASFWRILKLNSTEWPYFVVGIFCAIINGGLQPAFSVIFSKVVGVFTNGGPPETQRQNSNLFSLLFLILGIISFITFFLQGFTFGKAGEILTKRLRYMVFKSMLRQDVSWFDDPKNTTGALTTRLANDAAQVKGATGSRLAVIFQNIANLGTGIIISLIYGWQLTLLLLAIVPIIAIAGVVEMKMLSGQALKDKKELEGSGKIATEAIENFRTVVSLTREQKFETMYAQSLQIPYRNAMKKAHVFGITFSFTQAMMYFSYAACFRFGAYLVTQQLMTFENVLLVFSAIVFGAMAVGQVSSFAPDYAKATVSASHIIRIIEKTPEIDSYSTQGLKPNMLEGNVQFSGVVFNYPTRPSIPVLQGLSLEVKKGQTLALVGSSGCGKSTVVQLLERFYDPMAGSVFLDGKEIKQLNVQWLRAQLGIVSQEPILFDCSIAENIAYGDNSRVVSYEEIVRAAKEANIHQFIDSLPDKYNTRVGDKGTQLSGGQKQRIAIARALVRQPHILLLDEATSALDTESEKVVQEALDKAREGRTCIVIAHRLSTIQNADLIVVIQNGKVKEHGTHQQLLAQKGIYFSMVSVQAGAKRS
Set-up: scale not given: the % may be the effect or the level left

Compared with `Cc1cc(C)c(-c2cc(NC(=O)CSCC(=O)c3ccc4c(c3)Cc3ccccc3-4)n(-c3ccccc3)n2)cc1C`, `Cc1cc(C)c(-c2cc(NC(=O)CSCC(=O)NCc3ccc(F)cc3)n(-c3ccccc3)n2)cc1C` is higher in Activity at 0.5 h: 105% for the first, 143% for the second.

The compounds below were run against T2, ATP-dependent translocase ABCB1 (assay: Ratio of inhibition of P-gp overexpressed in human DU145-TxR cells assessed as increase in intracellular compound accumulation after 2.5 hrs in presence of tariquidar by LC-MS/MS analysis to Inhibition of P-gp overexpressed in human DU145-TxR cells assessed as decrease in intracellular compound accumulation after 2.5 hrs in absence of tariquidar by LC-MS/MS analysis). Conditions: not given.
Format: cell-based
In short: (§2)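 P-gp-overexpressing DU145TXR cells exposed to test compounds with or without tariquidar. Intracellular compound measured by LC–MS/MS, with daunorubicin as a transported-substrate control. Ratio is accumulation with tariquidar divided by accumulation without.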

Going from `Cc1cc(C)c(-c2cc(NC(=O)CSCC(=O)c3ccc4c(c3)Cc3ccccc3-4)n(-c3ccccc3)n2)cc1C` to `Cc1cc(C)c(-c2cc(NC(=O)CSCC(=O)NCc3ccc(F)cc3)n(-c3ccccc3)n2)cc1C`, the Ratio rises from 1.1 to 1.3.

What follows are compounds tested against T2, ATP-dependent translocase ABCB1 (assay: Inhibition of P-gp overexpressed in human DU145-TxR cells assessed as increase in cellular accumulation of calcein AM at 2 uM preincubated for 6 hrs followed by calcein AM addition by fluorescence imaging analysis). Conditions: not given.
Format: cell-based
In short: (§3)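 Confluent DU145TXR monolayers in phenol red-free RPMI 1640 given 2 μM inhibitor (DMSO vehicle) and 1 μg mL−1 calcein AM, either added together or after a 6 h inhibitor-only preincubation at 37 °C. Calcein fluorescence (ex 485 / em 535 nm) read over 60 min at 20 min intervals. Six replicates, at least two independent experiments.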

`Cc1cc(C)c(-c2cc(NC(=O)CSCC(=O)c3ccc4c(c3)Cc3ccccc3-4)n(-c3ccccc3)n2)cc1C` was tested, and the “inhibition (INH)” value was “Active”.
For `Cc1cc(C)c(-c2cc(NC(=O)CSCC(=O)NCc3ccc(F)cc3)n(-c3ccccc3)n2)cc1C`, the “inhibition (INH)” value was “Active”.

Each compound was assayed against T2, ATP-dependent translocase ABCB1 (assay: Reversal of P-gp mediated multidrug resistance in human DU145-TxR cells overexpressing P-gp assessed as potentiation of paclitaxel-induced cytotoxicity by measuring fold reduction paclitaxel IC50 at 10 uM after 48 hrs by MTT assay relative to parent compound). Conditions: not given.
Format: cell-based
In short: as §1

First: Cc1cc(C)c(-c2cc(NC(=O)CSCC(=O)c3ccc4c(c3)Cc3ccccc3-4)n(-c3ccccc3)n2)cc1C
Second: Cc1cc(C)c(-c2cc(NC(=O)CSCC(=O)NCc3ccc(F)cc3)n(-c3ccccc3)n2)cc1C
The “fold change (FC)” value of the first is higher: 0.4 for the first, 0.2 for the second.

Each compound was assayed against T2, ATP-dependent translocase ABCB1 (assay: Reversal of P-gp mediated multidrug resistance in human DU145-TxR cells overexpressing P-gp assessed as potentiation of paclitaxel-induced cytotoxicity by measuring fold reduction paclitaxel IC50 at 3 uM after 48 hrs by MTT assay relative to paclitaxel alone). Conditions: not given.
Format: cell-based
In short: as §1

First: Cc1cc(C)c(-c2cc(NC(=O)CSCC(=O)c3ccc4c(c3)Cc3ccccc3-4)n(-c3ccccc3)n2)cc1C
Second: Cc1cc(C)c(-c2cc(NC(=O)CSCC(=O)NCc3ccc(F)cc3)n(-c3ccccc3)n2)cc1C
The “fold change (FC)” value of the first is higher: 8 for the first, 4.6 for the second.

The compounds below were run against T1, P-glycoprotein (ABCB1, MDR1) ATPase (assay: Basal ATPase hydrolysis in recombinant human MDR1 expressed in Pichia pastoris measured after 30 mins in presence of NADH by coupled enzyme assay (reference value: 100 +/- 5 %)). Conditions: recombinant human MDR1 (P-gp) expressed in Pichia pastoris.
Set-up: scale not given: the % may be the effect or the level left

`Cc1cc(C)c(-c2cc(NC(=O)CSCC(=O)c3ccc4c(c3)Cc3ccccc3-4)n(-c3ccccc3)n2)cc1C` gave an Activity at 0.5 h of 69%.

These compounds were tested against T2, ATP-dependent translocase ABCB1 (assay: Reversal of P-gp mediated multidrug resistance in human DU145-TxR cells overexpressing P-gp assessed as potentiation of paclitaxel-induced cytotoxicity by measuring fold reduction paclitaxel IC50 at 5 uM after 48 hrs by MTT assay relative to paclitaxel alone). Conditions: not given.
Format: cell-based
In short: as §1

Going from `Cc1cc(C)c(-c2cc(NC(=O)CSCC(=O)c3ccc4c(c3)Cc3ccccc3-4)n(-c3ccccc3)n2)cc1C` to `Cc1cc(C)c(-c2cc(NC(=O)CSCC(=O)NCc3ccc(F)cc3)n(-c3ccccc3)n2)cc1C`, the “fold change (FC)” value falls from 14 to 5.6.

The compounds below were run against T1, P-glycoprotein (ABCB1, MDR1) ATPase (assay: Effect on basal ATPase hydrolysis of recombinant human MDR1 expressed in Pichia pastoris measured after 30 mins in presence of NADH by coupled enzyme assay (reference value: 100 +/- 5 %)). Conditions: recombinant human MDR1 (P-gp) expressed in Pichia pastoris, read-out: Activity.
Set-up: scale not given: the % may be the effect or the level left

With `Cc1cc(C)c(-c2cc(NC(=O)CSCC(=O)NCc3ccc(F)cc3)n(-c3ccccc3)n2)cc1C` the Activity at 0.5 h was 95%.

Each compound was assayed against T2, ATP-dependent translocase ABCB1 (assay: Reversal of P-gp mediated multidrug resistance in human DU145-TxR cells overexpressing P-gp assessed as potentiation of paclitaxel-induced cytotoxicity by measuring fold reduction paclitaxel IC50 at 7 uM after 48 hrs by MTT assay relative to paclitaxel alone). Conditions: not given.
Format: cell-based
In short: as §1

Going from `Cc1cc(C)c(-c2cc(NC(=O)CSCC(=O)c3ccc4c(c3)Cc3ccccc3-4)n(-c3ccccc3)n2)cc1C` to `Cc1cc(C)c(-c2cc(NC(=O)CSCC(=O)NCc3ccc(F)cc3)n(-c3ccccc3)n2)cc1C`, the “fold change (FC)” value falls from 34 to 11.

Each compound was assayed against T2, ATP-dependent translocase ABCB1 (assay: Reversal of P-gp mediated multidrug resistance in human DU145-TxR cells overexpressing P-gp assessed as potentiation of paclitaxel-induced cytotoxicity by measuring fold reduction paclitaxel IC50 at 5 uM after 48 hrs by MTT assay relative to parent compound). Conditions: not given.
Format: cell-based
In short: as §1

Compared with `Cc1cc(C)c(-c2cc(NC(=O)CSCC(=O)c3ccc4c(c3)Cc3ccccc3-4)n(-c3ccccc3)n2)cc1C`, `Cc1cc(C)c(-c2cc(NC(=O)CSCC(=O)NCc3ccc(F)cc3)n(-c3ccccc3)n2)cc1C` is lower in “fold change (FC)” value: 1.3 for the first, 0.5 for the second.

What follows are compounds tested against T2, ATP-dependent translocase ABCB1 (assay: Inhibition of P-gp overexpressed in human DU145-TxR cells assessed as increase in intracellular compound accumulation after 2.5 hrs in presence of tariquidar by LC-MS/MS analysis). Conditions: not given.
Format: cell-based
In short: as §2

In the case of `Cc1cc(C)c(-c2cc(NC(=O)CSCC(=O)NCc3ccc(F)cc3)n(-c3ccccc3)n2)cc1C`, the “inhibition (INH)” value is reported as “Active”.

These compounds were tested against T2, ATP-dependent translocase ABCB1 (assay: Reversal of P-gp mediated multidrug resistance in human DU145-TxR cells overexpressing P-gp assessed as potentiation of paclitaxel-induced cytotoxicity by measuring fold reduction paclitaxel IC50 at 3 uM after 48 hrs by MTT assay relative to parent compound). Conditions: not given.
Format: cell-based
In short: as §1

Going from `Cc1cc(C)c(-c2cc(NC(=O)CSCC(=O)c3ccc4c(c3)Cc3ccccc3-4)n(-c3ccccc3)n2)cc1C` to `Cc1cc(C)c(-c2cc(NC(=O)CSCC(=O)NCc3ccc(F)cc3)n(-c3ccccc3)n2)cc1C`, the “fold change (FC)” value falls from 2.4 to 1.4.

Each compound was assayed against T3, P-glycoprotein (ABCB1, mouse MDR3) ATPase (assay: Effect on verampil-mediated ATPase hydrolysis of recombinant mouse MDR3 expressed in Pichia pastoris measured after 30 mins in presence of NADH by coupled enzyme assay (reference value: 100 +/- 8 %)). Conditions: recombinant mouse MDR3 (P-gp) expressed in Pichia pastoris, read-out: Activity.
Set-up: scale not given: the % may be the effect or the level left

Compared with `Cc1cc(C)c(-c2cc(NC(=O)CSCC(=O)c3ccc4c(c3)Cc3ccccc3-4)n(-c3ccccc3)n2)cc1C`, `Cc1cc(C)c(-c2cc(NC(=O)CSCC(=O)NCc3ccc(F)cc3)n(-c3ccccc3)n2)cc1C` is lower in Activity at 0.5 h: 108% for the first, 98% for the second.

These compounds were tested on P-glycoprotein 1 Abcb1a (Mus musculus) (assay: Inhibition of 2',3'-(2,2,5,5,-tetramethyl-3-pyrroline-l-oxyl-3-carboxylic acid ester)ATP interaction with mouse MDR3 P-gp expressed in Escherichia coli BL21 (DE3) assessed as reduction in ATP binding from 2 to 1 of nucleotide to mol of protein by ESR analysis (reference value: 1.8 +/- 0.1)). Conditions: not given.

First: Cc1cc(C)c(-c2cc(NC(=O)CSCC(=O)c3ccc4c(c3)Cc3ccccc3-4)n(-c3ccccc3)n2)cc1C
Second: Cc1cc(C)c(-c2cc(NC(=O)CSCC(=O)NCc3ccc(F)cc3)n(-c3ccccc3)n2)cc1C
The Activity of the first is lower: 1.7 for the first, 1.9 for the second.

These compounds were tested against T2, ATP-dependent translocase ABCB1 (assay: Inhibition of P-gp overexpressed in human DU145-TxR cells assessed as increase in cellular accumulation of calcein AM at 2 uM pretreated followed by calcein AM addition by fluorescence imaging analysis). Conditions: not given.
Format: cell-based
In short: as §3

`Cc1cc(C)c(-c2cc(NC(=O)CSCC(=O)c3ccc4c(c3)Cc3ccccc3-4)n(-c3ccccc3)n2)cc1C` was tested, and the “inhibition (INH)” value was “Active”.
`Cc1cc(C)c(-c2cc(NC(=O)CSCC(=O)NCc3ccc(F)cc3)n(-c3ccccc3)n2)cc1C` was tested, and the “inhibition (INH)” value was “Active”.
